In PubChem BioAssay one finds outcome, potentiation and current potentiation data, which are given here for 40 compounds.

Structures are written as SMILES. The source made the active and inactive calls.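 The calls were made as follows, unless noted: active = current rise at least 3 SD above the untreated control mean in each of two repeat wells; inactive = the rest.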

Sequence of Potassium voltage-gated channel subfamily KQT member 1 (Homo sapiens) (P51787 whole entry, looked up): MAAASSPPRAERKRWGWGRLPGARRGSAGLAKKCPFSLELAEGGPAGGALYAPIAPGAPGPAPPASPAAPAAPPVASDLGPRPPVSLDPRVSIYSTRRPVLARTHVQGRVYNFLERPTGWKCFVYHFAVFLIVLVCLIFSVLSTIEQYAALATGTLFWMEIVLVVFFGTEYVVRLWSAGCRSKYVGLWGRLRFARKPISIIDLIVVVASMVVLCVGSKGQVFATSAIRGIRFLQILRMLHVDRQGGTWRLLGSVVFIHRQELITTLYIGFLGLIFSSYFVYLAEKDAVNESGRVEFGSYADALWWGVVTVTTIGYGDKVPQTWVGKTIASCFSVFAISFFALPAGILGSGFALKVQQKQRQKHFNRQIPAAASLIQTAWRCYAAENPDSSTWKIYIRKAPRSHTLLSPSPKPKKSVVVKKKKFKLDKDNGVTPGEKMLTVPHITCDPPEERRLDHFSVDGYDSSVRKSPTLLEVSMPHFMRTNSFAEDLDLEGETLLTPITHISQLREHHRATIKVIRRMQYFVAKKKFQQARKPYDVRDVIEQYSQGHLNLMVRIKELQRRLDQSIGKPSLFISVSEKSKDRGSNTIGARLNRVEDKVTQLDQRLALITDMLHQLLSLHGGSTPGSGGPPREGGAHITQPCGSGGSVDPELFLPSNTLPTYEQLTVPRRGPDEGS

For one test, the target named is Potassium voltage-gated channel subfamily KQT member 1 (Homo sapiens) (UniProt P51787). Kind of test: enhancement of KCNQ1 channel thallium flux – FluxOR thallium flux, CHO cells, duplicates, confirmation (AID 493007;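 active = potentiation averaged over duplicate wells exceeding buffer-only control mean by more than 3 SD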;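 as to outcome: cells depolarized by a potassium plus thallium sulfate stimulus after compound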;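 as to potentiation: 0% = buffer-only wells and 100% = R-L3 activator control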). The settings on record: KCNQ1 cell line, FluxOR thallium flux fluorescence, at 10 µM; hits give high values, % of reference activator effect, buffer zero. The method in brief:
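Assay system: CHO cells carrying KCNQ1 | Controls: Buffer and R-L3 controls | Schedule: FluxOR dye loading 90 min, compound exposure 20 min, room temperature | Read-out: Baseline-normalized fluorescence change, percent of buffer-to-R-L3 range | Replicates: Each compound tested in duplicate | Technique: Kinetic thallium influx fluorescence with FluxOR dye, 10 s baseline, 110 s post-stimulus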
In the case of `CC(c1nccs1)N(C)C(=O)CCc1nnc(Cc2c[nH]c3ccccc23)o1` (configuration not stated), the result was inactive.

As for `CCN1CCN(C(c2ccccn2)c2c(NC(=O)c3ccccc3)sc(C)c2C)CC1` (configuration not stated), the outcome was inactive.

As to `CCN(C(=O)c1cc2c(=O)[nH]c3ccc(C)cc3c2s1)c1ccccc1F`, the potentiation is 25% (active).

On to `COc1cccc(-c2nc(=S)c3c(o2)CCCC3)c1`, for which the outcome was inactive.

In the case of `N=c1sccn1CC(=O)Nc1ccc(S(=O)(=O)N2CCOCC2)cc1`, the result was inactive.

Consider `O=C(CCN1Cc2ccccc2C1)c1ccc2c(c1)OCCO2`, for which the potentiation is 45.5% (active).

With `Cc1ccc(C)c(Cn2c(O)c(N=NC(=S)Nc3ccccc3F)c3ccccc32)c1`, the outcome was inactive.

`Cc1onc(-c2ccccc2)c1C(=O)NC(=S)NNC(=O)c1ccccc1O`: the potentiation was 17.5% (active).

On to `Cc1cc(/C=N/n2cnnc2)c(C)n1-c1cc(Cl)ccc1Cl`, for which the result was inactive.

As to `O=C(NCC(c1cccs1)N1CCOCC1)C1CCN(S(=O)(=O)c2cccc(C(F)(F)F)c2)CC1` (configuration not stated), the outcome was inactive.

For `COc1ccc(OC)c(NC(=S)NC(=O)c2ccc(Br)o2)c1`, the result was inactive.

Consider `CN(C(=O)c1ccc2c(c1)OCO2)C1CCCCC1`, for which the result was inactive.

The target in another test is Potassium voltage-gated channel subfamily KQT member 2 (Rattus norvegicus) (UniProt O88943). Nature of the test: KCNQ2 thallium flux enhancement – KCNQ2-CHO-K1 cells, selectivity assay for KCNQ1 potentiator project (AID 493009;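 active = mean duplicate potentiation above the buffer control mean plus 5 SD of buffer wells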;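 also: assay conditions were tuned for KCNQ1 rather than KCNQ2 modulators; signal is max minus min fluorescence divided by baseline after thallium stimulus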). The settings on record: FluxOR thallium flux fluorescence, at 10 µM; hits give high values, scaled: buffer 0, activator control 100.
Sequence of Potassium voltage-gated channel subfamily KQT member 2 (Rattus norvegicus) (O88943 whole entry, looked up): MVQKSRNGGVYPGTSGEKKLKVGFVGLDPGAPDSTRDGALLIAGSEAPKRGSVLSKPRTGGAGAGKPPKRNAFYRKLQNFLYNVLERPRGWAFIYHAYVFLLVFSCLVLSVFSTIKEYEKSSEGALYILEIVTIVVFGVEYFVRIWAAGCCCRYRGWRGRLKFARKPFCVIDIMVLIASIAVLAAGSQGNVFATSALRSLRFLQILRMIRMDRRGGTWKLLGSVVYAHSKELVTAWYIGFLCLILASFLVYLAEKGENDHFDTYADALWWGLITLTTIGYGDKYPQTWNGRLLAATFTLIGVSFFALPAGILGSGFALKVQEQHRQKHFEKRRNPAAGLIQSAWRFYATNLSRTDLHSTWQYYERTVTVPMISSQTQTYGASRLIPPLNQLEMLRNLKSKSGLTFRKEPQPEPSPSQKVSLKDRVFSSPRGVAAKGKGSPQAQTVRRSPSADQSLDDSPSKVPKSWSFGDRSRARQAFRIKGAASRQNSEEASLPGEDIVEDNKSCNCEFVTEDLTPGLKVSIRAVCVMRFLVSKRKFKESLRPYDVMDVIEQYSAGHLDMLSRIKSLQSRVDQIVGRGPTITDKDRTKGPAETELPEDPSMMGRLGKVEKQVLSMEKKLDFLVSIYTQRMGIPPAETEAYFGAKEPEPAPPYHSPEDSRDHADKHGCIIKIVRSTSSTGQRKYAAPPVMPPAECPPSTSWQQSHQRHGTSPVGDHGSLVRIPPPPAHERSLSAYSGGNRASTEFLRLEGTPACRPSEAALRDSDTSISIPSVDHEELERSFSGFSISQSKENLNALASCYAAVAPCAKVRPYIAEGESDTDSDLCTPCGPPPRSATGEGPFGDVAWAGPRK
With `N#Cc1ccccc1OCCN1C(=O)c2ccccc2C1=O`, the outcome was inactive.

Turning to `CC1CCCCC1NC(=S)NC(=O)c1sc2ccccc2c1Cl` (configuration not stated), the result was inactive.

`CC(Oc1ccc2ccccc2c1)C(=O)NNC(=S)NC(=O)c1ccco1` (configuration not stated): the potentiation was 214% (active).

Regarding `Cc1cc(C)cc(OCC(=O)NNC(=O)c2cc3ccccc3o2)c1`, the outcome was inactive.

As to `Cc1cc(NC(=O)CSCC(=O)OC(C)C(=O)N(C)Cc2ccccc2)no1` (configuration not stated), the result was inactive.

For the compound `CCn1c(CCNC(=O)c2ccc(Cl)cc2Cl)n[nH]c1=S`, the outcome was inactive.

As for `Cc1ccc(-n2ncc3c(=O)n(CC(=O)N4CCN(c5ccccc5F)CC4)cnc32)cc1C`, the outcome was inactive.

Turning to `O=C(CC1(O)C(=O)N(Cc2ccccc2)c2ccccc21)c1ccncc1` (configuration not stated), the potentiation was 146% (active).

Turning to `O=C(NC(=S)Nc1nc2c(s1)CCCC2)c1ccccc1`, the outcome was inactive.

For the compound `COc1ccc(CCNC(=O)CCOc2cc(C)ccc2C)cc1OC`, the result was inactive.

For `NC(=Nc1ccc(Cl)cc1)c1ccccc1`, the result was inactive.

Turning to `S=C(Nc1ccc(Cl)cc1)c1nc2ccccc2s1`, the outcome was inactive.

Turning to `CCCOc1ccc(C(=O)NNC(=S)NC(=O)c2cc(-c3ccc(Cl)cc3)nc3ccccc23)cc1`, the outcome was inactive.

On to `COc1ccc(-c2csc(N(CCCN(C)C)C(=O)c3ccccc3F)n2)cc1`, for which the result was inactive.

`CCOC(=O)c1c(N)sc(C(C)=O)c1C`: the outcome was inactive.

On to `CCOC(=O)N1CCC(NC(=O)c2cc(C(=O)NCc3ccc(F)cc3)ccc2CO)CC1`, for which the result was inactive.

With `COc1cc(OC)cc(C(=O)N2CC(=O)Nc3ccccc32)c1`, the result was inactive.

Turning to `O=C(CSc1nnc(-c2ccccn2)n1-c1ccc(Cl)cc1)Nc1ccc2c(c1)OCO2`, the outcome was inactive.

As for `Oc1c(/C=N/c2ccccn2)sc2ccccc12`, the outcome was inactive.

For the compound `S=c1nc[nH]c2c1sc1nc(N3CCOCC3)c3c(c12)CCCC3`, the result was inactive.

On to `CCn1c(SCC(=O)Nc2ccccc2F)nnc1-c1cnccn1`, for which the outcome was inactive.

For the compound `CC(C)(C)NCC(O)CON=C1c2ccccc2-c2ccccc21` (configuration not stated), the outcome was inactive.

On to `O=C(NNC(=O)c1cc(-c2ccccc2)nn1-c1ccccc1)c1ccccc1`, for which the outcome was inactive.

On to `CCN(CC)S(=O)(=O)c1ccc(NC(=O)c2cccnc2Cl)c(NC(=O)c2cccnc2Cl)c1`, for which the potentiation is 242% (active).

Consider `O=C(O)c1cc2cc(F)ccc2[nH]1`, for which the result was inactive.

For the compound `COC1(c2ccccc2)NC(=S)NN=C1c1ccccc1` (configuration not stated), the outcome was inactive.

For `O=C(N/C(=C\c1ccc([N+](=O)[O-])cc1)C(=O)N1CCCCC1)c1ccco1`, the result was inactive.

Turning to `COc1ccc(NC(=O)CN2CCN(C3c4ccccc4-c4ccccc43)CC2)cc1`, the result was inactive.

For `CC(c1nccs1)N(C)C(=O)CCc1nnc(Cc2c[nH]c3ccccc23)o1` (configuration not stated), the result was inactive.

On to `CCN1CCN(C(c2ccccn2)c2c(NC(=O)c3ccccc3)sc(C)c2C)CC1` (configuration not stated), for which the outcome was inactive.

As to `CCN(C(=O)c1cc2c(=O)[nH]c3ccc(C)cc3c2s1)c1ccccc1F`, the outcome was inactive.

Regarding `COc1cccc(-c2nc(=S)c3c(o2)CCCC3)c1`, the result was inactive.

Turning to `N=c1sccn1CC(=O)Nc1ccc(S(=O)(=O)N2CCOCC2)cc1`, the result was inactive.

`O=C(CCN1Cc2ccccc2C1)c1ccc2c(c1)OCCO2`: the result was inactive.

On to `Cc1ccc(C)c(Cn2c(O)c(N=NC(=S)Nc3ccccc3F)c3ccccc32)c1`, for which the result was inactive.

As for `Cc1onc(-c2ccccc2)c1C(=O)NC(=S)NNC(=O)c1ccccc1O`, the result was inactive.

For `Cc1cc(/C=N/n2cnnc2)c(C)n1-c1cc(Cl)ccc1Cl`, the result was inactive.

Consider `O=C(NCC(c1cccs1)N1CCOCC1)C1CCN(S(=O)(=O)c2cccc(C(F)(F)F)c2)CC1` (configuration not stated), for which the outcome was inactive.

`COc1ccc(OC)c(NC(=S)NC(=O)c2ccc(Br)o2)c1`: the result was inactive.

For `CN(C(=O)c1ccc2c(c1)OCO2)C1CCCCC1`, the outcome was inactive.

For a further test, the target named is Potassium voltage-gated channel subfamily KQT member 1 (Homo sapiens) (UniProt P51787). Kind of test: KCNQ1 activators by electrophysiology – IonWorks patch clamp, KCNQ1-CHO cells, orthogonal assay for KCNQ1 potentiator project, confirmation (AID 493184).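 As to current potentiation: percent change of the same well's current before compound addition so 0% = no change.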 The following applies: automated patch clamp current, at 10 µM; hits give high values. In outline:
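Material: KCNQ1-expressing CHO cells; doses: 10 µM final, single point; probe or stimulus: voltage step from -90 mV holding to +40 mV, 2,000 ms; signal: automated voltage clamp, amphotericin B perforated patch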
A general note: Patch clamp records ionic current or voltage across a cell membrane.
In the case of `N#Cc1ccccc1OCCN1C(=O)c2ccccc2C1=O`, the outcome was inactive.

Consider `CC1CCCCC1NC(=S)NC(=O)c1sc2ccccc2c1Cl` (configuration not stated), for which the result was inactive.

Turning to `CC(Oc1ccc2ccccc2c1)C(=O)NNC(=S)NC(=O)c1ccco1` (configuration not stated), the result was inactive.

On to `Cc1cc(C)cc(OCC(=O)NNC(=O)c2cc3ccccc3o2)c1`, for which the outcome was inactive.

As for `Cc1cc(NC(=O)CSCC(=O)OC(C)C(=O)N(C)Cc2ccccc2)no1` (configuration not stated), the result was inactive.

`CCn1c(CCNC(=O)c2ccc(Cl)cc2Cl)n[nH]c1=S`: the outcome was inactive.

On to `Cc1ccc(-n2ncc3c(=O)n(CC(=O)N4CCN(c5ccccc5F)CC4)cnc32)cc1C`, for which the outcome was inactive.

With `O=C(CC1(O)C(=O)N(Cc2ccccc2)c2ccccc21)c1ccncc1` (configuration not stated), the result was inactive.

On to `O=C(NC(=S)Nc1nc2c(s1)CCCC2)c1ccccc1`, for which the outcome was inactive.

Take `COc1ccc(CCNC(=O)CCOc2cc(C)ccc2C)cc1OC`: the outcome was inactive.

As for `NC(=Nc1ccc(Cl)cc1)c1ccccc1`, the result was inactive.

As to `S=C(Nc1ccc(Cl)cc1)c1nc2ccccc2s1`, the result was inactive.

Regarding `CCCOc1ccc(C(=O)NNC(=S)NC(=O)c2cc(-c3ccc(Cl)cc3)nc3ccccc23)cc1`, the outcome was inactive.

In the case of `COc1ccc(-c2csc(N(CCCN(C)C)C(=O)c3ccccc3F)n2)cc1`, the result was inactive.

Regarding `CCOC(=O)c1c(N)sc(C(C)=O)c1C`, the outcome was inactive.

In the case of `CCOC(=O)N1CCC(NC(=O)c2cc(C(=O)NCc3ccc(F)cc3)ccc2CO)CC1`, the result was inactive.

On to `COc1cc(OC)cc(C(=O)N2CC(=O)Nc3ccccc32)c1`, for which the outcome was inactive.

For `O=C(CSc1nnc(-c2ccccn2)n1-c1ccc(Cl)cc1)Nc1ccc2c(c1)OCO2`, the outcome was inactive.

`Oc1c(/C=N/c2ccccn2)sc2ccccc12`: the outcome was inactive.

As for `S=c1nc[nH]c2c1sc1nc(N3CCOCC3)c3c(c12)CCCC3`, the outcome was inactive.

In the case of `CCn1c(SCC(=O)Nc2ccccc2F)nnc1-c1cnccn1`, the outcome was inactive.

With `CC(C)(C)NCC(O)CON=C1c2ccccc2-c2ccccc21` (configuration not stated), the outcome was inactive.

Consider `O=C(NNC(=O)c1cc(-c2ccccc2)nn1-c1ccccc1)c1ccccc1`, for which the outcome was inactive.

On to `CCN(CC)S(=O)(=O)c1ccc(NC(=O)c2cccnc2Cl)c(NC(=O)c2cccnc2Cl)c1`, for which the outcome was inactive.

On to `O=C(O)c1cc2cc(F)ccc2[nH]1`, for which the result was inactive.

On to `COC1(c2ccccc2)NC(=S)NN=C1c1ccccc1` (configuration not stated), for which the result was inactive.

Turning to `O=C(N/C(=C\c1ccc([N+](=O)[O-])cc1)C(=O)N1CCCCC1)c1ccco1`, the result was inactive.

With `COc1ccc(NC(=O)CN2CCN(C3c4ccccc4-c4ccccc43)CC2)cc1`, the result was inactive.

Take `CC(c1nccs1)N(C)C(=O)CCc1nnc(Cc2c[nH]c3ccccc23)o1` (configuration not stated): the result was inactive.

Regarding `CCN1CCN(C(c2ccccn2)c2c(NC(=O)c3ccccc3)sc(C)c2C)CC1` (configuration not stated), the result was inactive.

Take `CCN(C(=O)c1cc2c(=O)[nH]c3ccc(C)cc3c2s1)c1ccccc1F`: the result was inactive.

Take `COc1cccc(-c2nc(=S)c3c(o2)CCCC3)c1`: the result was inactive.

Regarding `N=c1sccn1CC(=O)Nc1ccc(S(=O)(=O)N2CCOCC2)cc1`, the outcome was inactive.

Consider `O=C(CCN1Cc2ccccc2C1)c1ccc2c(c1)OCCO2`, for which the outcome was inactive.

On to `Cc1ccc(C)c(Cn2c(O)c(N=NC(=S)Nc3ccccc3F)c3ccccc32)c1`, for which the result was inactive.

As to `Cc1onc(-c2ccccc2)c1C(=O)NC(=S)NNC(=O)c1ccccc1O`, the result was inactive.

Consider `Cc1cc(/C=N/n2cnnc2)c(C)n1-c1cc(Cl)ccc1Cl`, for which the current potentiation was 18.5% (active).

For the compound `O=C(NCC(c1cccs1)N1CCOCC1)C1CCN(S(=O)(=O)c2cccc(C(F)(F)F)c2)CC1` (configuration not stated), the outcome was inactive.

In the case of `COc1ccc(OC)c(NC(=S)NC(=O)c2ccc(Br)o2)c1`, the result was inactive.

For `CN(C(=O)c1ccc2c(c1)OCO2)C1CCCCC1`, the outcome was inactive.
